Reference: ChEMBL document CHEMBL4346727, “Synthesis and pharmacological evaluation of novel N-Mannich bases derived from 5,5-diphenyl and 5,5-di(propan-2-yl)imidazolidine-2,4-dione core” (Bioorg Med Chem Lett, 2019)
The source made the active and inactive calls. The rule behind the calls is not given here.

Assays:
[1] = Neurotoxicity in po dosed Sprague-Dawley rat assessed as time to peak effect by rotarod test; format: toxicity, organism-based; conditions: in vivo
[2] = Neurotoxicity in Sprague-Dawley rat at 30 mg/kg, po measured after 15 mins by rotarod test; format: toxicity, organism-based; conditions: in vivo, 0.25 h
Method in brief: (§1)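 Rats given one oral dose of 30 mg/kg and tested on the rotarod at 0.25, 0.5, 1, 2, 4 and 6 h.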

[3] = Neurotoxicity in CD1 mouse at 50 mg/kg, ip measured after 1 hr by rotarod test; conditions: in vivo
Mus musculus [4] = experiment: Anticonvulsant activity in ip dosed CD1 mouse assessed as protection against 50 mA current-induced seizure and measured after 0.5 hrs by maximal electroshock seizure test; format: functional; conditions: read-out: MED
Method in brief: (§2)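 Mice were screened after intraperitoneal doses of 30, 100 and 300 mg/kg in the maximal electroshock and subcutaneous pentylenetetrazole tests, examined at 0.5 and 4 h. The value recorded is the minimum dose showing activity. No activity up to 300 mg/kg is scored as absent.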

Rattus norvegicus [5] = experiment: Anticonvulsant activity in po dosed Sprague-Dawley rat assessed as protection against subcutaneous pentylenetetrazole-induced seizures; format: functional
[6] = Neurotoxicity in Sprague-Dawley rat at 30 mg/kg, po measured after 30 mins by rotarod test; format: toxicity, organism-based; conditions: in vivo, 0.5 h; method in brief: as §1
Rattus norvegicus [7] = experiment: Anticonvulsant activity in Sprague-Dawley rat assessed as protection against 150 mA current-induced seizure at 30 mg/kg, po measured after 1 hr by maximal electroshock seizure test; format: functional, organism-based
Method in brief: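 Rats received 30 mg/kg orally and were given maximal electroshock at 0.25, 0.5, 1, 2, 4 and 6 h. Read-out is the number of rats protected out of four.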

Mus musculus [8] = experiment: […] in CD1 mouse model assessed as formalin-induced nociception by measuring AUC during acute phase at 11 mg/kg, ip measured for 5 mins by formalin test relative to control; format: functional
[9] = Neurotoxicity in CD1 mouse at 50 mg/kg, ip measured after 15 mins by rotarod test; conditions: in vivo, 0.25 h
Rattus norvegicus [10] = experiment: Anticonvulsant activity in po dosed Sprague-Dawley rat assessed as time to peak effect on protection against subcutaneous pentylenetetrazole-induced seizures; format: functional
Mus musculus [11] = experiment: Anti-inflammatory activity in CD1 mouse model assessed as formalin-induced nociception by measuring AUC during inflammatory phase at 11 mg/kg, ip measured for 5 mins by formalin test relative to control; format: functional
Mus musculus [12] = experiment: Anticonvulsant activity in CD1 mouse assessed as protection against 32 mA current-induced seizure at 25 mg/kg, ip measured after 4 hrs by 6 Hz psychomotor seizure test
Mus musculus [13] = experiment: Anticonvulsant activity in CD1 mouse assessed as protection against 32 mA current-induced seizure at 100 mg/kg, ip measured after 2 hrs by 6 Hz psychomotor seizure test
[14] = Neurotoxicity in ip dosed CD1 mouse model by rotarod test; format: toxicity, organism-based; conditions: in vivo
Mus musculus [15] = experiment: Anticonvulsant activity in CD1 mouse assessed as protection against 32 mA current-induced seizure at 50 mg/kg, ip measured after 15 mins by 6 Hz psychomotor seizure test
Rattus norvegicus [16] = experiment: Anticonvulsant activity in po dosed Sprague-Dawley rat assessed as time to peak effect on protection against 150 mA current-induced seizures; format: functional
Method in brief: (§3)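 Median effective doses were quantified in the maximal electroshock, subcutaneous pentylenetetrazole and 6 Hz tests after intraperitoneal dosing in mice or oral dosing in rats, at the time of peak effect. ED50 values are reported with ranges in parentheses.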

[17] = Neurotoxicity in CD1 mouse at 50 mg/kg, ip measured after 30 mins by rotarod test; conditions: in vivo, 0.5 h
[18] = Neurotoxicity in CD1 mouse at 25 mg/kg, ip measured after 15 mins by rotarod test; conditions: in vivo, 0.25 h
[19] = Neurotoxicity in CD1 mouse at 100 mg/kg, ip and measured after 0.5 to 4 hrs by rotarod test; format: toxicity, organism-based; conditions: in vivo
Method in brief: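 Rotarod neurotoxicity screen in mice after intraperitoneal dosing. For the 6 Hz series the count is mice out of four showing neurotoxicity, scored as inability to grasp the rotarod or muscle spasms, at 0.25–4 h. For the initial screen the minimum toxic dose is taken from 30, 100 and 300 mg/kg at 0.5 and 4 h.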

[20] = Neurotoxicity in CD1 mouse at 25 mg/kg, ip measured after 30 mins by rotarod test; conditions: in vivo, 0.5 h
Mus musculus [21] = experiment: Anticonvulsant activity in ip dosed CD1 mouse assessed as time to peak effect on protection against 32 mA current-induced seizure by 6 Hz psychomotor seizure test; format: functional; method in brief: as §3
[22] = Protection index, ratio of TD50 for neurotoxicity in ip dosed CD1 mouse by rotarod test to ED50 for anticonvulsant activity in ip dosed CD1 mouse by maximal electroshock seizure test; format: toxicity, organism-based; conditions: in vivo, read-out: Ratio TD50/ED50
Mus musculus [23] = experiment: Anticonvulsant activity in ip dosed CD1 mouse assessed as protection against 32 mA current-induced seizure by 6 Hz psychomotor seizure test; format: functional; method in brief: as §3
Mus musculus [24] = experiment: Antiallodynic activity in CD1 mouse assessed as reduction in oxaliplatin-induced neuropathic pain in late phase by measuring paw withdrawal force at 11 mg/kg, ip measured after 7 days by Von Frey test relative to untreated control; format: functional; set-up: scale not given: the % may be the effect or the level left
Mus musculus [25] = experiment: Anticonvulsant activity in CD1 mouse assessed as protection against 32 mA current-induced seizure at 25 mg/kg, ip measured after 2 hrs by 6 Hz psychomotor seizure test
Mus musculus [26] = experiment: Anticonvulsant activity in CD1 mouse assessed as protection against 32 mA current-induced seizure at 25 mg/kg, ip measured after 1 hr by 6 Hz psychomotor seizure test
Mus musculus [27] = experiment: Anticonvulsant activity in CD1 mouse assessed as protection against 32 mA current-induced seizure at 100 mg/kg, ip measured after 1 hr by 6 Hz psychomotor seizure test
[28] = Neurotoxicity in CD1 mouse at 25 mg/kg, ip measured after 1 hr by rotarod test; conditions: in vivo
[29] = Neurotoxicity in Sprague-Dawley rat at 30 mg/kg, po measured after 4 hr by rotarod test; format: toxicity, organism-based; conditions: in vivo; method in brief: as §1
Mus musculus [30] = experiment: Anticonvulsant activity in ip dosed CD1 mouse assessed as protection against subcutaneous pentylenetetrazole-induced seizures; format: functional; method in brief: as §3
Mus musculus [31] = experiment: Anticonvulsant activity in ip dosed CD1 mouse assessed as protection against 50 mA current-induced seizure and measured after 4 hrs by maximal electroshock seizure test; format: functional; conditions: read-out: MED; method in brief: as §2
Mus musculus [32] = experiment: Anticonvulsant activity in CD1 mouse assessed as protection against subcutaneous pentylenetetrazole-induced seizures at 300 mg/kg, ip and measured after 4 hrs; format: functional, organism-based; method in brief: as §2
[33] = Neurotoxicity in Sprague-Dawley rat at 30 mg/kg, po measured after 1 hr by rotarod test; format: toxicity, organism-based; conditions: in vivo; method in brief: as §1

Compound: CN1CCN(CN2C(=O)NC(c3ccccc3)(c3ccccc3)C2=O)CC1
- Time [1]: 2 h
- Activity [2]: Non-Toxic
- Activity [3]: Non-Toxic
- minimal effective dose (Mus musculus [4]): 10 mg/kg
- ED50 (Rattus norvegicus [5]): > 250 mg/kg
- Activity [6]: Non-Toxic
- Activity (Rattus norvegicus [7]): Active
- Activity (Mus musculus [8]): 67.52%
- Activity [9]: Non-Toxic
- Time (Rattus norvegicus [10]): 2 h
- Activity (Mus musculus [11]): 90.3%
- Activity (Mus musculus [12]): inactive
- Activity (Mus musculus [13]): Active
- TD50 [14]: 75.5 mg/kg
- Activity (Mus musculus [15]): Active
- Time (Rattus norvegicus [16]): 2 h
- Activity [17]: Non-Toxic
- Activity [18]: Non-Toxic
- Activity [19]: Toxic
- Activity [20]: Non-Toxic
- Time (Mus musculus [21]): 1 h
- selectivity ratio [22]: 6.78
- ED50 (Mus musculus [23]): 12.2 mg/kg
- Activity (Mus musculus [24]): 61%
- Activity (Mus musculus [25]): inactive
- Activity (Mus musculus [26]): Active
- Activity (Mus musculus [27]): Active
- Activity [28]: Non-Toxic
- Activity [29]: Non-Toxic
- ED50 (Mus musculus [30]): > 80 mg/kg
- minimal effective dose (Mus musculus [31]): 10 mg/kg
- Activity (Mus musculus [32]): inactive
- Activity [33]: Non-Toxic
